Usually IC50 stands for the concentration that inhibits the measured activity by half.

This passage reports IC50 and Ratio IC50 results from ChEMBL document CHEMBL4622881, “Design, synthesis and biological evaluation of novel pyrrolo[2,3-d]pyrimidine as tumor-targeting agents with selectivity for tumor uptake by high affinity folate receptors over the reduced folate carrier” (Bioorg Med Chem, 2020).

The nature of assay [1]: Inhibition of GARFTase in Chinese Hamster MTXRII-OuaR2-4/RFC/FRalpha/PCFT-null R2 cells assessed as reduction in cell growth after 96 hrs by Cell-Titer Blue assay. Format: cell-based. The note with it: Cricetulus griseus, R2, 96 h.
The nature of assay [2]: Inhibition of GARFTase in Chinese Hamster PC43-10 cells expressing human RFC assessed as reduction in cell growth after 96 hrs by Cell-Titer Blue assay. The note with it: Cricetulus griseus, PC43-10, 96 h. The gist of the method: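 PC43-10 (RFC) or R2/PCFT4 (PCFT) CHO, grown in α-MEM + 10% bovine calf serum + G418 (1 mg/mL). ~2000 cells/well exposed to 0–1000 nM drug in folate-free RPMI 1640 with 10% dialyzed FBS and 25 nM leucovorin for 96 h. Viability by Cell-Titer Blue fluorescence; IC50 as 50% growth inhibition relative to drug-free cells; mean of 5–16 experiments.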

Assay [3] is described as follows: Inhibition of GARFTase in Chinese Hamster RT16 cells expressing human FRalpha assessed as reduction in cell growth after 96 hrs by Cell-Titer Blue assay. Format: cell-based. The note with it: Cricetulus griseus, RT16, 96 h.
A short description of assay [4]: Inhibition of GARFTase in Chinese Hamster D4 cells expressing human FRbeta assessed as reduction in cell growth after 96 hrs by Cell-Titer Blue assay. To be noted: Cricetulus griseus. The assay is classed as cell-based.
A short description of assay [5]: Inhibition of GARFTase in Chinese Hamster MTXRII-OuaR2-4 R2 cells expressing human PCFT assessed as reduction in cell growth after 96 hrs by Cell-Titer Blue assay. The assay is classed as cell-based. To be noted: Cricetulus griseus, R2, 96 h.
Assay [6] is filed under the species Cricetulus griseus. In words: Potency index, ratio of (2S)-2-[[4-[4-(2-amino-4-oxo-3,7-dihydropyrrolo[2,3-d]pyrimidin-6-yl)butyl]benzoyl]amino]pentanedioic acid IC50 to compound IC50 for GARFTase in Chinese Hamster D4 cells expressing human FRbeta assessed as reduction in cell growth after 96 hrs by Cell-Titer Blue assay. The assay is classed as cell-based. The gist of the method: (§1)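 CHO sublines from transporter-null R2 cells, expressing human FRβ (D4) or FRα (RT16), were kept in α-MEM with 10% calf serum and G418 (1 mg/mL). They were then moved to folate-free RPMI 1640 with 10% dialyzed FBS for 3 days. ~2000 cells/well were exposed to 0–1000 nM drug with 2 nM leucovorin for 96 h, ± 200 nM folic acid, and read by Cell-Titer Blue fluorescence. IC50 is 50% growth loss versus untreated cells; index is reference IC50 over compound IC50.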

Assay [7] deals with T1, Trifunctional purine biosynthetic protein adenosine-3 (Homo sapiens) (UniProt P22102).
T1 sequence (whole entry): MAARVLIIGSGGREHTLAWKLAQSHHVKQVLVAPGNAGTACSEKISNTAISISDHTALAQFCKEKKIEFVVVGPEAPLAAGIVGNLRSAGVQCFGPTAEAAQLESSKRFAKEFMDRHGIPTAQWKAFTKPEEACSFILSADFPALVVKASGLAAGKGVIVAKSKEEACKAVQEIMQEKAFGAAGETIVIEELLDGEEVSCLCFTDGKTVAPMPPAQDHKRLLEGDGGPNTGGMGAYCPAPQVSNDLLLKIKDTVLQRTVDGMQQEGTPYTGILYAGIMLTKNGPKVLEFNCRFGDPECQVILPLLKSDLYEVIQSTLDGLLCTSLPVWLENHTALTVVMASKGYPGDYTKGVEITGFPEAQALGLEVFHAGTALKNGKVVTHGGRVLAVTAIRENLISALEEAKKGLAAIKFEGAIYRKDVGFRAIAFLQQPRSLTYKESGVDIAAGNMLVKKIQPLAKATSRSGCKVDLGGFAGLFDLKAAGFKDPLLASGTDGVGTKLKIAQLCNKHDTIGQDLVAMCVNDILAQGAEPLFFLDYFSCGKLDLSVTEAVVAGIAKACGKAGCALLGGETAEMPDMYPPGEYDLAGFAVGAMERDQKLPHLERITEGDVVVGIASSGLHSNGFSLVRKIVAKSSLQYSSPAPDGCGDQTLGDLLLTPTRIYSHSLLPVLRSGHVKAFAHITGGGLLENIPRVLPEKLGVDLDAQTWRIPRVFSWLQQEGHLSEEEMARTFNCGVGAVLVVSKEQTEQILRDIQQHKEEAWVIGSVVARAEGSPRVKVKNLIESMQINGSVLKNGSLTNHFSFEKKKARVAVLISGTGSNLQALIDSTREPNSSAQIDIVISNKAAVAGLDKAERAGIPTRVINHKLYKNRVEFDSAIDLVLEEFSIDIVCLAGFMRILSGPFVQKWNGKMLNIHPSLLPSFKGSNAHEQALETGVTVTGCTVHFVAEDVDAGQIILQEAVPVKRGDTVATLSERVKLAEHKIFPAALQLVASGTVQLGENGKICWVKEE
In words: Potency index, ratio of (2S)-2-[[4-[4-(2-amino-4-oxo-3,7-dihydropyrrolo[2,3-d]pyrimidin-6-yl)butyl]benzoyl]amino]pentanedioic acid IC50 to compound IC50 for GARFTase in human KB cells assessed as reduction in cell growth after 96 hrs by Cell-Titer Blue assay. Format: cell-based. The gist of the method: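 KB human carcinoma cells, which express RFC, FRα and PCFT, were maintained in folate-free RPMI with 10% FBS. ~2000 cells/well were exposed to 0–1000 nM drug in folate-free RPMI 1640 with 10% dialyzed FBS and 2 nM leucovorin for 96 h, ± 200 nM folic acid. Viability was read by Cell-Titer Blue fluorescence. IC50 is 50% growth loss versus untreated cells; index is reference IC50 over compound IC50.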

The species entered for assay [8] is Cricetulus griseus. The assay is described as follows: Potency index, ratio of (2S)-2-[[4-[4-(2-amino-4-oxo-3,7-dihydropyrrolo[2,3-d]pyrimidin-6-yl)butyl]benzoyl]amino]pentanedioic acid IC50 to compound IC50 for GARFTase in Chinese Hamster RT16 cells expressing human FRalpha assessed as reduction in cell growth after 96 hrs by Cell-Titer Blue assay. Format: cell-based. The gist of the method: as §1

Consider `Nc1nc2[nH]c(CCCN(C=O)c3ccc(C(=O)N[C@@H](CCC(=O)O)C(=O)O)cc3)cc2c(=O)[nH]1`, for which the IC50 was above 1000 nM in assay [1]; above 1000 nM in assay [2]; 35.6 nM in assay [3]; 0.61 nM in assay [4]; 893 nM in assay [5]. In the assay listed under Cricetulus griseus [6], the Ratio IC50 turned out to be 16.

For `CC(=O)N(CCCc1cc2c(=O)[nH]c(N)nc2[nH]1)c1ccc(C(=O)N[C@@H](CCC(=O)O)C(=O)O)cc1`, the IC50 is above 1000 nM in assay [1]; above 1000 nM in assay [2]; 57.2 nM in assay [3]; 12.8 nM in assay [4]; above 1000 nM in assay [5].

Turning to `Nc1nc2[nH]c(CCCOc3ccc(C(=O)N[C@@H](CCC(=O)O)C(=O)O)cc3)cc2c(=O)[nH]1`, the IC50 in assay [1] is above 1000 nM; in assay [2], above 1000 nM; in assay [3], 4.6 nM; in assay [4] it was 5.6 nM; in assay [5] it was above 1000 nM. For the same molecule, the Ratio IC50 in the assay listed under Cricetulus griseus [6] was 2.

Turning to `Nc1nc2[nH]c(CCCSc3ccc(C(=O)N[C@@H](CCC(=O)O)C(=O)O)cc3)cc2c(=O)[nH]1`, the IC50 in assay [1] is above 1000 nM; in assay [2], above 1000 nM; in assay [3], 2.56 nM; in assay [4], 0.6 nM; in assay [5] it was 593 nM. For the same molecule, the Ratio IC50 in the assay listed under Cricetulus griseus [6] came out at 16; in assay [7], 6; in the assay listed under Cricetulus griseus [8], 2.

`Nc1nc2[nH]c(CCCCc3ccc(C(=O)N[C@@H](CCC(=O)O)C(=O)O)cc3)cc2c(=O)[nH]1`: the half-inhibitory concentration (IC50) in assay [1] and in assay [2] was above 1000 nM in each case.

Regarding `Nc1nc2[nH]c(CCCc3ccc(C(=O)N[C@@H](CCC(=O)O)C(=O)O)cc3)cc2c(=O)[nH]1`, the IC50 is above 1000 nM in assay [1] and 649 nM in assay [2].

`Nc1nc2[nH]c(CCCNc3ccc(C(=O)N[C@@H](CCC(=O)O)C(=O)O)cc3)cc2c(=O)[nH]1`: the IC50 in assay [1] was 697 nM; in assay [2], 670 nM; in assay [3], 1.76 nM; in assay [4], 1.51 nM; in assay [5], 235 nM. Further, the values for the Ratio IC50 (in the assay listed under Cricetulus griseus [6]; in assay [7]; in the assay filed under Cricetulus griseus [8]) were 6, 2 and 3, respectively.

With `Nc1nc2[nH]c(CCCN(C(=O)C(F)(F)F)c3ccc(C(=O)N[C@@H](CCC(=O)O)C(=O)O)cc3)cc2c(=O)[nH]1`, the IC50 in assay [1] was above 1000 nM; in assay [2] it was above 1000 nM; in assay [3], 5.78 nM; in assay [4], 3.87 nM; in assay [5], 487 nM. In the assay filed under Cricetulus griseus [6], the Ratio IC50 was determined as 3.

For `Nc1nc2[nH]c(CCNc3ccc(C(=O)N[C@@H](CCC(=O)O)C(=O)O)cc3)cc2c(=O)[nH]1`, the IC50 is above 1000 nM in assay [1]; 510 nM in assay [2]; 3.04 nM in assay [3]; 0.62 nM in assay [4]; 87.4 nM in assay [5].
